Here are results for 5 molecules from publication PMC4720140 (Journal of medicinal chemistry, 2015).

Entries after “also recorded” stand apart in the source; their conditions may differ.

In test [1] the test system is phosphorylation of Akt (Ser473), MDM2 and IKK in PC-3 cells. The test is described as follows: Western blot of Akt signaling in PC-3 cells. In kind it is cell-based. The settings on record: different concentrations, 24 h.
Test [2] concerns subcutaneous PC-3 xenograft tumors. Description: PC-3 xenograft tumor growth in nude mice. The test is classed as in vivo, athymic nude mice. The following applies: versus vehicle.
Test [3] relates to ILK distribution in LNCaP cells. The test is described as follows: Immunocytochemistry of cellular distribution of ILK in LNCaP cells. In kind it is cell-based. The following applies: serum-free medium, 24 h. The essentials: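 LNCaP cells seeded on poly-L-lysine-coated surfaces at 12000 cells/cm² for 24 h, then exposed to test compound in serum-free RPMI 1640 for 24 h. Fixed in 4% formaldehyde for 20 min, permeabilised with 0.1% Triton X-100 for 15 min at room temperature, blocked in 1% FBS for 1 h. Endogenous ILK stained with antibody (1:300) overnight, then Alexa Fluor-conjugated secondary (1:500) for 2 h. Nuclei stained with DAPI; imaged by confocal microscopy.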

The subject of test [4] is Akt and PHLPP1 membrane localization in LNCaP cells. The test is described as follows: Immunocytochemistry of cellular distribution of Akt and PHLPP1 in LNCaP cells. In kind it is cell-based. The following applies: serum-free medium, 24 h.
Test [5] deals with phosphorylation of Akt (Ser473), MDM2 and IKK in LNCaP cells. Description: Western blot of Akt signaling in LNCaP cells. The test is classed as cell-based. The settings on record: different concentrations, 24 h. In outline: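 Lines kept in RPMI 1640 with 10% FBS at 37 °C, 5% CO₂. LNCaP were seeded on poly-L-lysine-coated flasks (12000 cells/cm²) for 24 h, then dosed in serum-free RPMI. Cells got test compound for 24 h, then were scraped and lysed in 1% SDS/Tris pH 8 buffer with protease inhibitors. Lysates were spun at 14000g and BCA-normalized, then run on SDS-PAGE/nitrocellulose, probed with primary antibody (1:1000, overnight, 4 °C) and HRP secondary, and detected by ECL.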

The subject of test [6] is membrane translocation of Akt and PHLPP1 in LNCaP cells. Description: Western blot of membrane versus cytoplasmic fractions of LNCaP cells. The following applies: 24 h. The test is classed as cell-based.
The test system of test [7] is phosphorylation of Ser473-Akt, MDM2 and IKK in PC-3 xenograft tumors. The test is described as follows: Western blot of Akt signaling markers in PC-3 tumor lysates. The test is classed as in vivo, athymic nude mice. The settings on record: after 21 days. For orientation: Immunoblotting shows a protein as a band on a membrane.
For test [8], the system named is PC-3 cells. Description: MTT cell viability assay in PC-3 cells. In kind it is cell-based. The settings on record: 24 h exposure in serum-free medium. In outline: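 PC-3 cells plated uncoated at 5000 cells/well in 10% FBS. After 24 h, exposed to test compound in serum-free medium for 24 h. MTT added (0.5 mg/mL final) for 2 h, then medium replaced with DMSO and absorbance read at 595 nm. Viability expressed as % of vehicle-treated control; n = 6, means ± SD.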
Background: Tetrazolium assays rely on reduction of a dye to a coloured formazan, in cell work by metabolically active cells.

For test [9], the target named is T1, PH domain of PDK1 (Homo sapiens, UniProt O15530).
T1 sequence (O15530 459-550 limits assumed): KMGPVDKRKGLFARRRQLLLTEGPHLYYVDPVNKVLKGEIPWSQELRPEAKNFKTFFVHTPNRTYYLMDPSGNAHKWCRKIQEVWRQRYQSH
Description: SPR binding to the PDK1 PH domain. The essentials: (§1)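 Surface plasmon resonance: GST-tagged PH-domain fusion protein amine-coupled to a CM5 chip at 17000 response units. Test compound injected at 1–20 µM at a flow rate of 30 µL/min. DMSO at 1% (v/v) or less in samples and running buffer.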
For orientation: In SPR one partner is held on a chip, and binding of the other changes the refractive index at the surface.

In test [10] the target is T2, PH domain of ILK (Homo sapiens, UniProt Q13418).
T2 sequence (Q13418 180-212 limits assumed): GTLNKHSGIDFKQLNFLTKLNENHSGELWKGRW
Description: SPR binding to the ILK PH domain. In outline: as §1

The target of test [11] is T3, PH domain of PHLPP1 (Homo sapiens, UniProt O60346).
T3 sequence (O60346 536-636 limits assumed): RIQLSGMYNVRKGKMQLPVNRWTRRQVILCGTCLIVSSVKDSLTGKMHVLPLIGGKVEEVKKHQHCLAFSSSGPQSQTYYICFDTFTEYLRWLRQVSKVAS
Description: SPR binding to the PHLPP1 PH domain. In outline: as §1

The mark [12] stands for this setting: ip injection 50 mg/kg once daily for 21 days.
[13] abbreviates: oral gavage 100 mg/kg once daily.

Consider `Cc1c(S(N)(=O)=O)cc2c(c1C)OC(C)(CCCC(C)C)CC2` (centres unmarked) [Compound 20], for which the “Phosphorylation level of Akt (Ser473) and/or MDM2 and IKK” value (from here on “Phosphorylation level of Akt”) in test [1] was “dose-dependently reduced the phosphorylation level of Akt and/or MDM2 and IKK”; in test [5] it was “dose-dependently reduced the phosphorylation level of Akt and/or MDM2 and IKK”. The “Suppression of PC-3 xenograft tumor growth” value in test [2] (setting [12]) and in test [2] (oral gavage 100 mg/kg once daily for 21 days) was “equipotent in suppressing PC-3 tumor growth irrespective of the route of administration” each time. In addition, in [3] (5 µM), the “Cellular distribution of ILK” value is “Lack of effect; also recorded: no apparent changes in the distribution of ILK”. Also, in test [4] (5 µM), the “Localization of Akt and PHLPP1 to the plasma membrane” value (“Localization of Akt and PHLPP1” for short) was “facilitated the localization of Akt and PHLPP1 to the plasma membrane”. In addition, the “Membrane translocation of Akt and PHLPP1 (membrane versus cytoplasmic fractions)” value in test [6] is “higher potency than 3 in facilitating the membrane translocation”. The “Phosphorylation levels of Akt, MDM2 and IKK in tumor lysates” value in test [7] (ip injection 50 mg/kg once daily) was “parallel decreases in the phosphorylation levels of Akt, MDM2, and IKK”; in [7] (setting [13]) it was “parallel decreases in the phosphorylation levels of Akt, MDM2, and IKK”.

Consider `CC(C)CCCC1(C)CCc2cc(S(N)(=O)=O)cc(F)c2O1` (centres unmarked) [Compound 21], for which the “Phosphorylation level of Akt” value in test [1] and in test [5] was “failed to elicit Ser473-Akt dephosphorylation” throughout. Moreover, the “Localization of Akt and PHLPP1” value in [4] (10 µM) is reported as “no change in the cellular distribution of Akt or PHLPP1”.

As for `COc1cc2c(c(C)c1C)OC(C)(CCCC(C)C)CC2` (centres unmarked) [Compound 5], the “Antiproliferative effect (IC50) in PC-3 cells” value in test [8] is “remained inactive”.

With `CC(C)CCCC1(C)CCc2cc(S(N)(=O)=O)cc(Br)c2O1` (centres unmarked) [Compound 22], the “Phosphorylation level of Akt” value in test [1] is “dose-dependently reduced the phosphorylation level of Akt and/or MDM2 and IKK”; in test [5], “dose-dependently reduced the phosphorylation level of Akt and/or MDM2 and IKK”. Further, the “Localization of Akt and PHLPP1” value in [4] (5 µM) is “facilitated the localization of Akt and PHLPP1 to the plasma membrane”.

For `Cc1c(O)cc2c(c1C)O[C@@](C)(CCCC(C)C)CC2` [Compound 3, (S)-2,7,8-trimethyl-2-(4-methylpentyl)chroman-6-ol], the “Phosphorylation level of Akt” value in test [1] is “dose-dependently reduced the phosphorylation level of Akt and/or MDM2 and IKK”; in test [5], “dose-dependently reduced the phosphorylation level of Akt and/or MDM2 and IKK”. The “Suppression of PC-3 xenograft tumor growth” value in test [2] (setting [12]) is “significantly suppressed PC-3 xenograft tumor growth”; in test [2] (oral gavage 100 mg/kg once daily for 21 days, 100 mg/kg), “not apparent; also recorded: no in vivo tumor-suppressive activity”. Moreover, the “Cellular distribution of ILK” value in test [3] (10 µM) is “Lack of effect”. The figures for the Kd in [9], in test [10] and in test [11] were 10.2 ± 1.2 µM, 8.7 ± 3.6 µM and 0.69 ± 0.36 µM, respectively. Moreover, the “Localization of Akt and PHLPP1” value in [4] (10 µM) is “facilitated the localization of Akt and PHLPP1 to the plasma membrane”. For the same molecule, the “Phosphorylation levels of Akt, MDM2 and IKK in tumor lysates” value in test [7] (setting [13]) was “unable to affect any of these signaling markers”.
